ChEMBL document CHEMBL3351943, “Binding modes of reverse fosmidomycin analogs toward the antimalarial target IspC” (J Med Chem, 2014)

Columns and labels:
Plasmodium falciparum [1] = assay: Antimicrobial activity against chloroquine-sensitive Plasmodium falciparum 3D7 assessed as growth inhibition after 3 days by HRP2-based ELISA; assay type: functional, organism-based; conditions: 3D7, 72 h
How it was run: (§1)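 Parasite growth followed by ELISA for P. falciparum histidine-rich protein 2; values are the mean of two duplicate determinations.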

Plasmodium falciparum [2] = assay: Antimicrobial activity against multidrug-resistant Plasmodium falciparum FCR3 assessed as growth inhibition after 3 days by HRP2-based ELISA; assay type: functional, organism-based; conditions: FCR3, 72 h; how it was run: as §1
[3] = target: T1, 1-deoxy-D-xylulose 5-phosphate reductoisomerase (Escherichia coli K-12, UniProt P45568); assay: Inhibition of Escherichia coli M15 recombinant IspC using 1-deoxy-D-xylulose 5-phosphate as substrate by photometric analysis
T1 sequence (P45568 whole entry): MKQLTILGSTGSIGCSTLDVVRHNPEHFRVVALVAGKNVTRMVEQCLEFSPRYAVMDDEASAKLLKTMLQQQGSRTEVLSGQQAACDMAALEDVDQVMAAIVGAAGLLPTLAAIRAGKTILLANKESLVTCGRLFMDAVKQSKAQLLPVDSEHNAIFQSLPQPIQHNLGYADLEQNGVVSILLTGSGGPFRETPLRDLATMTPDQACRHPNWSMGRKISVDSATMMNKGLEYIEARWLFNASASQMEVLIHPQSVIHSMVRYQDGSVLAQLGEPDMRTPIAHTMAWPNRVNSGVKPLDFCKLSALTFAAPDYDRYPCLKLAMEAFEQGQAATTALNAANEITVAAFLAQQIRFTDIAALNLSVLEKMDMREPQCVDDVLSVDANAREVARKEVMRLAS
How it was run: (§2)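 Photometric enzyme assay run per an earlier method. IC50 was fitted by nonlinear regression from eight or more data points. Generally two or three independent determinations were made.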

[4] = Inhibition of Plasmodium falciparum IspC using 1-deoxy-D-xylulose 5-phosphate as substrate by photometric analysis; how it was run: as §2
Plasmodium falciparum [5] = assay: Antimicrobial activity against chloroquine-resistant Plasmodium falciparum Dd2 assessed as growth inhibition after 3 days by HRP2-based ELISA; assay type: functional; conditions: Dd2, 72 h; how it was run: as §1
[6] = target: T2, 1-deoxy-D-xylulose 5-phosphate reductoisomerase (Mycobacterium tuberculosis, UniProt P9WNS1); assay: Inhibition of Mycobacterium tuberculosis IspC using 1-deoxy-D-xylulose 5-phosphate as substrate by photometric analysis
T2 sequence (P9WNS1 whole entry): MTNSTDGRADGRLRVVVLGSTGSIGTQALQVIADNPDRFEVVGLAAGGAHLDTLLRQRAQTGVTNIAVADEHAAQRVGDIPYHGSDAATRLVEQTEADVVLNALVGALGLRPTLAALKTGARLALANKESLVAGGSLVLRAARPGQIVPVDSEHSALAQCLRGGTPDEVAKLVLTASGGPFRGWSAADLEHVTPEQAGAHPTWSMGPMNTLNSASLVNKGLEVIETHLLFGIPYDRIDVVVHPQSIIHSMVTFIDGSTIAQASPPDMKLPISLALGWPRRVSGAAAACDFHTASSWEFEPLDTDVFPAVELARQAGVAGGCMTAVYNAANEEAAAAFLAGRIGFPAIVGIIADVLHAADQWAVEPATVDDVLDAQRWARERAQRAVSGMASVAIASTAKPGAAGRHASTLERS

Compound | IC50 (Plasmodium falciparum [1]) [µM] | IC50 (Plasmodium falciparum [2]) [µM] | IC50 [3] [µM] | IC50 [4] [µM] | IC50 (Plasmodium falciparum [5]) [µM] | IC50 [6] [µM]
Cc1ccc(C(CCC(=O)N(C)O)P(=O)(O)O)cc1 (stereo unspecified) | 0.21 | 0.38 | 0.29 | 0.01 | 0.25 | 
COc1ccc(C(CCC(=O)N(C)O)P(=O)(O)O)cc1 (stereo unspecified) | 0.1 | 0.57 | 0.07 | 0.02 | 0.3 | 2
Cc1ccc(C(CCC(=O)NO)P(=O)(O)O)cc1 (stereo unspecified) | 2.6 |  | 0.7 | 0.19 | 2.8 | 11
COc1ccc(C(CCC(=O)NO)P(=O)(O)O)cc1 (stereo unspecified) | 1.7 |  | 0.14 | 0.08 | 3.6 | 15
COc1ccc(C(CCC(=O)N(C)O)P(=O)(O)O)cc1OC (stereo unspecified) | 0.29 |  | 0.32 | 0.06 | 1.2 | 29
COc1ccc(C(CCC(=O)NO)P(=O)(O)O)cc1OC (stereo unspecified) | 6.8 |  | 1.5 | 0.13 | 8.1 | 163
COc1ccc(C(OCC(=O)N(C)O)P(=O)(O)O)cc1 (stereo unspecified) | 0.31 | 0.41 | 0.45 | 0.05 | 1.1 | 2.8
COc1ccc(C(OCC(=O)NO)P(=O)(O)O)cc1 (stereo unspecified) | > 50 |  | 17 | 2.2 |  | 352
CN(O)C(=O)CCCC(c1ccccc1)P(=O)(O)O (stereo unspecified) | > 50 |  | 4.3 | 2.1 |  | 429
CN(O)C(=O)CCC(NC(=O)c1ccccc1)P(=O)(O)O (stereo unspecified) | > 50 |  | 11 | 9.1 |  | 238
O=C(CCC(NC(=O)c1ccccc1)P(=O)(O)O)NO (stereo unspecified) | > 50 |  | 741 | > 1000 |  | > 1000
O=C(CCC(c1ccccc1)P(=O)(O)O)Nc1ccccc1O (stereo unspecified) | > 50 |  | > 500 | > 300 |  | > 500
O=P(O)(O)CCC(c1cccc2ccccc12)P(=O)(O)O (stereo unspecified) | > 50 |  | > 500 | > 300 |  | > 500
